Results reported in ChEMBL document CHEMBL2021847, “Identification of fused-ring alkanoic acids with improved pharmacokinetic profiles that act as G protein-coupled receptor 40/free fatty acid receptor 1 agonists” (J Med Chem, 2012).
Calls of active or inactive are those of the source. The rule behind the calls is not given here.

Experiments:
[1] = molecular target: T1, Free fatty acid receptor 1 (Homo sapiens, UniProt O14842); experiment: Agonist activity at human […] receptor expressed in CHO cells assessed as increase in intracellular calcium concentration after 90 secs by FLIPR assay in presence of 0.1% BSA; type: functional, cell-based
T1 sequence (O14842 whole entry): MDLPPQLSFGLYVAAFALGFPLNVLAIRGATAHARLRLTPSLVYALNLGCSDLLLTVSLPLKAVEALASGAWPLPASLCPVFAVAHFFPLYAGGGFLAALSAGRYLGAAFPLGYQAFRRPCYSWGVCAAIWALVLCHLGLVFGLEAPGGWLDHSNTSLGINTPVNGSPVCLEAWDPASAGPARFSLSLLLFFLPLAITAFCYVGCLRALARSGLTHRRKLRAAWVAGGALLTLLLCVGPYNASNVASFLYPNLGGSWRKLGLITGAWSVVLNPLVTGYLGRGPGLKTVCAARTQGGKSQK
Method in brief: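 CHO dhfr cells stably expressing human GPR40/FFA1 (NM_005303) plated and held overnight at 37 °C in 5% CO2. Loaded 60 min at 37 °C with Fluo 4-AM 2.5 μg/mL, probenecid 2.5 mmol/L and 0.1% fatty acid-free BSA. Compounds added over a concentration range, Ca2+ rise followed 90 s. Response scaled between vehicle (0%) and 10 μM γ-linolenic acid (100%).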

[2] = Octanol-water partition coefficient, log D of the compound at pH 7.4 by reverse-phase liquid chromatography; type: physicochemical
[3] = molecular target: T1, Free fatty acid receptor 1; experiment: Displacement of 3-[4-({2',6'-dimethyl-6-[(4-[3H])-phenylmethoxy]biphenyl-3-yl}methoxy)phenyl] propanoic acid from human GPR40 receptor expressed in CHO cells after 90 mins by scintillation counting in presence of 0.2% BSA; type: cell-based
Method in brief: (§1)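 Membranes from CHO lines stably expressing human or rat GPR40/FFA1, in Tris-HCl pH 7.5 with EDTA, protease inhibitors, 0.05% CHAPS and 0.2% fatty acid-free BSA. Tritiated ligand at 2 or 6 nmol/L with graded test compound, 90 min at room temperature. Filter harvest, scintillation counting. Nonspecific binding with 10 μmol/L unlabeled ligand. IC50 by nonlinear regression, Ki via Cheng–Prusoff with measured Kd. Averages of n = 2 or 3.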

[4] = molecular target: Free fatty acid receptor 1 (Rattus norvegicus, UniProt Q8K3T4); experiment: Displacement of 3-[4-({2',6'-dimethyl-6-[(4-[3H])-phenylmethoxy]biphenyl-3-yl}methoxy)phenyl] propanoic acid from rat GPR40 receptor expressed in CHO cells after 90 mins by scintillation counting in presence of 0.2% BSA; type: cell-based; method in brief: as §1
Sequence of Free fatty acid receptor 1 (Rattus norvegicus, UniProt Q8K3T4) (Q8K3T4 whole entry): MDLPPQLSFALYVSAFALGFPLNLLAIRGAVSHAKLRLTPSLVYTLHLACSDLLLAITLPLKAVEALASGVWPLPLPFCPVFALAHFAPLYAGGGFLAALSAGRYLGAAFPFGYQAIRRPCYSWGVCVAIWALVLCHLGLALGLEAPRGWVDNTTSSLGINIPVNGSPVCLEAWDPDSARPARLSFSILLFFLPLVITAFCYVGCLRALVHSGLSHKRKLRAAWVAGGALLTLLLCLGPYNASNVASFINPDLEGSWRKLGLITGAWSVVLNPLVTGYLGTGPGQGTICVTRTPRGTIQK

[5] = molecular target: T1, Free fatty acid receptor 1; experiment: Agonist activity at human […] receptor expressed in CHO cells assessed as increase in intracellular calcium concentration at 10 uM after 90 secs by FLIPR assay in presence of 0.1% BSA relative to control; type: functional, cell-based
Method in brief: (§2)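 CHO dhfr cells stably expressing human GPR40/FFA1 (NM_005303) plated, incubated overnight at 37 °C in 5% CO2. Loaded 60 min at 37 °C with Fluo 4-AM (2.5 μg/mL), probenecid (2.5 mmol/L), 0.1% fatty acid-free BSA. Ca2+ rise monitored by FLIPR for 90 s after compound addition. Response expressed as % of 10 μM γ-linolenic acid response, vehicle-corrected.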

[6] = molecular target: T1, Free fatty acid receptor 1; experiment: Agonist activity at human […] receptor expressed in CHO cells assessed as increase in intracellular calcium concentration at 1 uM after 90 secs by FLIPR assay in presence of 0.1% BSA relative to control; type: functional, cell-based; method in brief: as §2
[7] = system: Rattus norvegicus; experiment: Antidiabetic activity in Wistar fatty rat assessed as decrease in plasma glucose level at 1 to 10 mg/kg, po administered as single dose 1 hr prior to glucose challenge measured after 120 mins by OGTT; type: functional, organism-based
Method in brief: (§3)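 Female Wistar fatty rats aged 17−19 weeks, fasted overnight. Dosed orally in 0.5% methylcellulose (vehicle control), then given oral glucose 1 g/kg 1 h later. Tail-vein blood taken pre-dose, at 0, and at 10, 30, 60 and 120 min. Glucose by autoanalyzer, insulin by RIA. Glucose AUC0−120 min and incremental insulin AUC0−120 min calculated. n = 6, one-tailed Williams test versus vehicle.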

[8] = system: Rattus norvegicus; experiment: Antidiabetic activity in po dosed Wistar fatty rat assessed as increase in plasma insulin level administered as single dose 1 hr prior to glucose challenge measured after 120 mins by OGTT; type: functional; conditions: read-out: MED; method in brief: as §3
[9] = system: Rattus norvegicus; experiment: Antidiabetic activity in Wistar fatty rat assessed as increase in plasma insulin level at 10 mg/kg, po administered as single dose 4 hrs prior to glucose challenge measured after 120 mins by OGTT; type: functional, organism-based; parameters: dose 10 mg/kg
Method in brief: (§4)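 Female Wistar fatty rats aged 17−19 weeks, fasted overnight. Given compound orally (10 mg/kg) or vehicle (0.5% methylcellulose), with oral glucose 1 g/kg 4 h later. Tail-vein sampling pre-dose, at 0, and at 10–120 min. Glucose by autoanalyzer, insulin by RIA.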

[10] = system: Rattus norvegicus; experiment: Antidiabetic activity in po dosed Wistar fatty rat assessed as decrease in plasma glucose level administered as single dose 1 hr prior to glucose challenge measured after 120 mins by OGTT; type: functional; conditions: read-out: MED; method in brief: as §3
[11] = system: Rattus norvegicus; experiment: Antidiabetic activity in Wistar fatty rat assessed as decrease in plasma glucose level at 10 mg/kg, po administered as single dose 4 hrs prior to glucose challenge measured after 120 mins by OGTT; type: functional, organism-based; parameters: dose 10 mg/kg; method in brief: as §4
[12] = system: Rattus norvegicus; experiment: Antidiabetic activity in Wistar fatty rat assessed as increase in plasma insulin level at 1 to 10 mg/kg, po administered as single dose 1 hr prior to glucose challenge measured after 120 mins by OGTT; type: functional, organism-based; method in brief: as §3

| EC50 [1] | chromatographic logD [2] | Ki [3] | Ki [4] | Compound | other results |
| --- | --- | --- | --- | --- | --- |
| 27 nM | 3.88 |  |  | Cc1cccc(C)c1-c1cccc(COc2ccc3c(c2)OCC3CC(=O)O)c1 (centres undefined) |  |
| 69 nM | 4.12 | 1200 nM | > 10000 nM | Cc1cccc(C)c1-c1cccc(COc2ccc3c(c2)CC3CC(=O)O)c1 (centres undefined) |  |
| 10 nM | 4.53 | 6.9 nM | 170 nM | Cc1cccc(C)c1-c1cc(COc2ccc3c(c2)OCC3CC(=O)O)ccc1OCc1ccccc1 (centres undefined) |  |
| 28 nM | 5.03 | 18 nM | 100 nM | Cc1cc(OCc2ccccc2)cc(C)c1-c1cccc(COc2ccc3c(c2)OCC3CC(=O)O)c1 (centres undefined) |  |
| 29 nM | 4.15 | 57 nM | 1600 nM | Cc1ccc(-c2cccc(COc3ccc4c(c3)OCC4CC(=O)O)c2)c(C)c1 (centres undefined) |  |
| 33 nM | 4.4 |  |  | Cc1cccc(C)c1-c1cccc(COc2ccc3c(c2)CCC3CC(=O)O)c1 (centres undefined) |  |
| 140 nM | 4.33 | 280 nM | > 10000 nM | CCOCCOc1cc(C)c(-c2cccc(COc3ccc4c(c3)CCC(C(=O)O)C4)c2)c(C)c1 (centres undefined) |  |
|  | 3.41 | > 10000 nM | > 10000 nM | CCOCCOc1cc(C)c(-c2cccc(COc3ccc4c(c3)CC(=O)N4CC(=O)O)c2)c(C)c1 | Efficacy [5]: 59%; Efficacy [6]: 2% |
| 570 nM | 3.88 | > 10000 nM | > 10000 nM | Cc1cccc(C)c1-c1cccc(COc2ccc3c(n2)CCC3CC(=O)O)c1 (centres undefined) |  |
| 48 nM | 3.13 | 43 nM | 110 nM | CCOCCOc1cc(C)c(-c2cccc(CNc3ccc4c(c3)OCC4CC(=O)O)c2)c(C)c1 (centres undefined) |  |
| 33 nM | 4.47 | 36 nM | 130 nM | Cc1cc(C)c(-c2cccc(COc3ccc4c(c3)OCC4CC(=O)O)c2)c(C)c1 (centres undefined) |  |
| 180 nM | 3.97 | 570 nM | > 10000 nM | O=C(O)CC1COc2cc(OCc3cccc(-c4ccc5sccc5c4)c3)ccc21 (centres undefined) |  |
| 940 nM | 5.02 |  |  | Cc1cccc(C)c1-c1cccc(COc2ccc3c(c2)CCCCC3CC(=O)O)c1 (centres undefined) |  |
| 4900 nM | 4.04 |  |  | Cc1cccc(C)c1-c1cccc(COc2ccc3c(CC(=O)O)coc3c2)c1 |  |
| 84 nM | 4.39 | 270 nM | > 10000 nM | CCOCCOc1cc(C)c(-c2cccc(COc3ccc4c(c3)CC(CC(=O)O)C4)c2)c(C)c1 (centres undefined) |  |
| 960 nM | 4.11 | > 10000 nM | > 10000 nM | CCOCCOc1cc(C)c(-c2cccc(COc3ccc4c(c3)CC(C(=O)O)C4)c2)c(C)c1 (centres undefined) |  |
| 91 nM | 3.61 | 390 nM | 67 nM | CCOCCOc1cc(C)c(-c2cccc(COc3ccc4c(c3)COC4CC(=O)O)c2)c(C)c1 (centres undefined) |  |
| 24 nM | 3.31 | 130 nM | 1600 nM | COc1ccc(COc2ccc3c(c2)OCC3CC(=O)O)cc1-c1c(C)cccc1C (centres undefined) |  |
|  | 3.83 |  | 200 nM | CCOCCOc1cc(C)c(-c2cccc(COc3ccc4c(c3)OCC4CC(=O)O)c2)c(C)c1 (centres undefined) | Activity [7]: Active; minimal effective dose [8]: 10 mg/kg; Activity [9]: Active; minimal effective dose [10]: 10 mg/kg; Activity [11]: Active; Activity [12]: Active |
|  | 3.93 | > 10000 nM | > 10000 nM | Cc1cccc(C)c1-c1cccc(COc2ccc3c(ccn3CC(=O)O)c2)c1 | Efficacy [5]: 101%; Efficacy [6]: 2% |
| 70 nM | 4.05 |  |  | Cc1cccc(C)c1-c1cccc(COc2ccc3c(c2)OCCC(C(=O)O)C3)c1 (centres undefined) |  |
| 510 nM | 4.67 | 2100 nM | > 10000 nM | CCOCCOc1cc(C)c(-c2cccc(COc3ccc4c(c3)CCC(CC(=O)O)C4)c2)c(C)c1 (centres undefined) |  |
| 27 nM | 4.7 |  |  | Cc1cccc(C)c1-c1cccc(COc2ccc3c(c2)CCCC3CC(=O)O)c1 (centres undefined) |  |
| 39 nM | 3.99 | 290 nM | > 10000 nM | O=C(O)CC1COc2cc(OCc3cccc(-c4csc5ccccc45)c3)ccc21 (centres undefined) |  |
| 21 nM | 4.33 | 41 nM | 470 nM | Cc1ccc2ccccc2c1-c1cccc(COc2ccc3c(c2)OCC3CC(=O)O)c1 (centres undefined) |  |
